Assay results from different studies.
Compare with care: the assays were run in different laboratories.
Target: Cytochrome P450 2C9 (CYP2C9, Homo sapiens, UniProt P11712)
Read-out: enzyme activity
Action: inhibitor

C[C@@H](c1ccc2nccn2c1)n1nnc2ncc(-c3cnn(C)c3)nc21
IC50 (human, liver microsomes; pH 7.4): 4.7 µM

Cc1cc(C)c2c(c1)[C@@H](N(Cc1cc(C(F)(F)F)cc(C(F)(F)F)c1)c1nnn(C)n1)CCCN2C[C@H]1CC[C@H](C(=O)O)CC1
Ki (human, liver microsomes; pH 7.4): 0.57 µM

C[C@H]1CN(c2n[nH]c3nc(N[C@H]4CC[C@H](NS(=O)(=O)CCC(F)(F)F)CC4)ncc23)CCO1
IC50: > 100 µM

CCCOC(=O)C1CCN(C(=O)c2ccc(N(C)Cc3cnc4nc(N)nc(N)c4n3)cc2)CC1
IC50 (luciferase): 5.5 µM

Ic1ccc(CSCn2ccnc2)cc1
IC50 (MFC; 30 min, pH 7.4): 0.155 µM

COc1ccc2c(Cc3ccccc3F)c3n(c(=O)c2c1OC)CCc1cc2c(cc1-3)OCO2
IC50: > 10 µM

Nc1nc(N)c2nc(CNc3ccc(C(=O)NCCc4ccccc4)cc3)cnc2n1
IC50 (luciferase): 18.6 µM

C=CC(=O)Nc1cc(Nc2nccc(Nc3cc(Cl)c(F)cc3C(C)(C)O)n2)c(OC)cc1N1CC[C@@H](N(C)C)C1
IC50 (human, liver microsomes): > 30 µM

Cc1cc2c(F)c(Oc3ncnn4cc(OC[C@@H](C)O)c(C)c34)ccc2[nH]1
IC50 (fluorescence; 15 min): 1.39 µM

CCc1cc(/C(C)=N/OCc2ccc(C3CCCCC3)c(C(F)(F)F)c2)ccc1CN1CC(C(=O)O)C1
IC50 (human, liver microsomes; 20 min): ~1.3 µM

COc1ccc2c(Cc3ccccc3F)c3[n+](cc2c1OC)CCc1cc2c(cc1-3)OCO2
IC50: > 10 µM

COc1ccn2c(Nc3ccccc3F)c(-c3ccncn3)nc2c1
IC50: 0.41 µM

O=C(NCCN1CCCC1)c1cc(-c2ccc(CN3CCOCC3)cc2)nc2ccc(F)cc12
IC50 (human, liver microsomes): > 100 µM

Nc1nc(N)c2nc(CNc3ccc(C(=O)c4ccccc4)cc3)cnc2n1
IC50 (luciferase): 25.1 µM

Cc1ccc2nc(-c3ccccc3)c(CNc3ccc(F)cc3)n2c1
IC50: 0.41 µM
